The results in this text go back to ChEMBL document CHEMBL1157766, “Neolignans and glycosides from the stem bark of Illicium difengpi” (J Nat Prod, 2010).

Calls of active or inactive are those of the source. No cut-off for these calls is given here.

Experiment [1] is described as follows: Antiinflammatory activity in rat PMNC assessed as inhibition of platelet activating factor-induced beta-glucuronidase release preincubated for 15 mins at 37 degC. It counts as functional. The procedure, abridged:
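Rat polymorphonuclear leukocytes (2.5 × 10^6 cells/mL) preincubated with sample (diluted from 0.1 M DMSO stock to 10^-3 M) at 37 °C for 15 min. Cytochalasin B added for 5 min, then PAF for 5 min, stopped on ice. Supernatant β-glucuronidase measured with 2.5 mM phenolphthalein glucuronic acid in 0.1 M HOAc, 37 °C, 18 h. NaOH stop, A550; inhibitory ratio versus PAF and control.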

Experiment [2] can be described thus: Antioxidant activity in liver microsomes assessed as inhibition of Fe(2+)-Cys system-induced lipid peroxidation preincubated for 15 mins at 37 degC. It counts as functional, Microsome. The settings on record: for inhibition: Microsome. The essentials:
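Sample with liver microsome suspension and 0.2 µM cysteine in 0.1 M PBS pH 7.4, 37 °C, 15 min. Peroxidation started with 50 µM FeSO4 and stopped with 20% TFA. Supernatant heated with 0.67% thiobarbituric acid in boiling water for 10 min, then A532 read. Inhibitory ratio calculated from absorbances.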

In the case of `C=CCc1cc(OC)c(O[C@@H](CO)[C@H](O)c2cc(OC)c(O)c(OC)c2)c(OC)c1`, the results for the IC50 in experiment [1] and in experiment [2] were 24.4 µM and 42.3 µM, respectively.

In the case of `COc1cc(/C=C/CO)cc(OC)c1OC(=O)/C=C/c1ccccc1` [NEODIFENGPIN], in experiment [1], the IC50 is above 50 µM. Moreover, the inhibition result in experiment [2] is “inactive”. Taken in the same sequence, the figures for `COc1cc(CCCO)cc2c1O[C@H](C1=C[C@H](O)[C@H](O)CC1)[C@H]2CO` [DIFENGPIOL A] were above 50 µM and “inactive”. Take `COc1cc([C@H](O)[C@@H](CO)Oc2c(OC)cc(CCCO)cc2OC)ccc1OC(CO)CO`: in experiment [1], the IC50 was 1.62 µM. Moreover, the inhibition result in experiment [2] was “inactive”. As to `COc1cc(CCCO)cc2c1O[C@H]([C@]1(O)CC[C@H](OC)[C@@H](O)C1)[C@H]2CO` [DIFENGPIOL B], the IC50 in experiment [1] is above 50 µM. The inhibition entry in experiment [2] is “inactive”. In the case of `COc1cc(O[C@@H]2O[C@H](CO[C@@H]3O[C@@H](C)[C@H](O)[C@@H](O)C3O)[C@@H](O)[C@H](O)[C@H]2O)cc(O)c1OC` (single isomer, unassigned), in experiment [1], the half-maximal inhibitory concentration (IC50) was 7.66 µM. Moreover, the inhibition entry in experiment [2] is “inactive”. In the case of `C[C@@H]1C(=O)O[C@H]2[C@H](O)[C@@]34[C@H]5C[C@@H](C(C)(C)C)[C@]36[C@@H](OC(=O)[C@@H]6O)O[C@@]4(C(=O)O5)[C@@]12O` [GINKOLIDE B], in experiment [1], the IC50 was found to be 2.35 µM.

`C[C@@H]1O[C@@H](OC[C@H]2O[C@@H](Oc3cc4c(cc3O)OCO4)[C@H](O)[C@@H](O)[C@@H]2O)C(O)[C@H](O)[C@H]1O` (single isomer, unassigned): the IC50 in experiment [1] was above 50 µM. The inhibition result in experiment [2] was “inactive”.
